Reference: ChEMBL document CHEMBL1125029, “Chemical and biochemical studies of 2-propynylpyrrolidine derivatives. Restricted-rotation analogues of N-methyl-N-(1-methyl-4-pyrrolidino-2-butynyl)acetamide (BM-5)” (J Med Chem, 1990)

Legend:
[1] = target: Muscarinic acetylcholine receptor; test: Binding activity against Muscarinic acetylcholine receptor in rat cortex, using [3H]QNB as a radioligand.; assay type: tissue-based
In short: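 Radioligand 250 pM (30.0 Ci/mmol). Competitor at final 10^-12 to 10^-3 M. 10 μM atropine defines nonspecific binding. Filtration on PEI-soaked GF/B filters, scintillation counting. Apparent Ki from one-site competitive nonlinear fit.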

[2] = target: Muscarinic receptor M1 and M2 (Rattus norvegicus) (UniProt P08482+P10980); test: The agonist ratio as the ratio of Ki against [3H]QNB to that of [3H]-CD; assay type: functional
[3] = target: Muscarinic acetylcholine receptor; test: Binding activity to the muscarinic acetylcholine receptor in rat cortex, assayed using [3H]CD as a radioligand.; assay type: tissue-based
In short: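 Male Wistar rat cerebral cortex homogenate in 10 mM Na/K phosphate pH 7.4, diluted 1:300 (wet wt/v), ~0.75 mg protein per 2.0 mL. 1 nM radioligand (55.5 Ci/mmol), prepared fresh in buffer. Competitor 10^-12 to 10^-3 M. Nonspecific binding with 10 μM atropine. Rapid filtration on PEI-treated filters, scintillation counting. Apparent Ki by one-site competitive nonlinear regression.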

[4] = target: Muscarinic acetylcholine receptor; test: Binding activity to the muscarinic acetylcholine receptor in rat cortex, assayed using [3H]PZ as a radioligand.; assay type: tissue-based
In short: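 Rat (male Wistar, 200-250 g) cortex homogenized in ice-cold Na/K phosphate buffer pH 7.4, diluted 1:400, ~0.55 mg protein per 2.0 mL. 0.1 nM radioligand (84.1 Ci/mmol), made fresh just before use. Unlabeled competitor at final 10^-12 to 10^-3 M. 10 μM atropine for nonspecific. Filtered, counted by liquid scintillation. One-site competitive fit gives apparent Ki.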

[5] = target: Muscarinic acetylcholine receptor; test: Binding activity to muscarinic acetylcholine receptor in rat heart, assayed using [3H]QNB as a radioligand in the presence of Gpp(NH)p.
In short: (§1)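 Male Wistar rat heart ventricles flushed, minced, Polytron-homogenized in 10 mM Na/K phosphate pH 7.4, spun 48000 g 15 min 4 °C, resuspended, gauze-filtered, diluted 1:750, 0.15-0.2 mg protein/2.0 mL. 10 μM Gpp(NH)p added to homogenate for line 3. Competitor 10^-12 to 10^-3 M. 10 μM atropine nonspecific. Filtration, scintillation counting. Ki from one-site fit.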

[6] = target: Muscarinic acetylcholine receptor; test: Binding activity to muscarinic acetylcholine receptor in rat heart, assayed using [3H]-QNB as a radioligand.; in short: as §1
[7] = target: T1, Muscarinic acetylcholine receptor M1 (Rattus norvegicus) (UniProt P08482); test: Muscarinic 1 receptor agonistic activity as the selectivity ratio of Ki against [3H]-QNB to that of [3H]PZ; assay type: functional
T1 sequence (whole entry): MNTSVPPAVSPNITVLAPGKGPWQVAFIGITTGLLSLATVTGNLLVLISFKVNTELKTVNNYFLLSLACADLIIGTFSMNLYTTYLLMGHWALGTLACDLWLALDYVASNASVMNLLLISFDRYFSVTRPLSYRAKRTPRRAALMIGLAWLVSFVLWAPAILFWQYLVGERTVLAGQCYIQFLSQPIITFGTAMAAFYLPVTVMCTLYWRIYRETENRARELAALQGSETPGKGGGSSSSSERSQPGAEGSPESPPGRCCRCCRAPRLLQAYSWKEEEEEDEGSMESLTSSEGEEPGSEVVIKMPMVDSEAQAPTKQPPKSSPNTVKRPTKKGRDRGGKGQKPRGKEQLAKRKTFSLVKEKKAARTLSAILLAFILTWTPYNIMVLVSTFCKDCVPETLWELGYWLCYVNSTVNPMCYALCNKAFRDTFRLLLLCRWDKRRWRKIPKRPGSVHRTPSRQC

[8] = target: T1, Muscarinic acetylcholine receptor M1 (Rattus norvegicus); test: Muscarinic 1 receptor agonistic activity as the selectivity ratio of Ki against [3H]-QNB+ Gpp(NH)p to that of [3H]PZ; assay type: functional
[9] = target: T2, Muscarinic acetylcholine receptor M2 (Rattus norvegicus) (UniProt P10980); test: Muscarinic 2 receptor agonistic activity was determined as the selectivity ratio of Ki against [3H]QNB+ Gpp(NH)p to that of [3H]QNB; assay type: functional
T2 sequence (whole entry): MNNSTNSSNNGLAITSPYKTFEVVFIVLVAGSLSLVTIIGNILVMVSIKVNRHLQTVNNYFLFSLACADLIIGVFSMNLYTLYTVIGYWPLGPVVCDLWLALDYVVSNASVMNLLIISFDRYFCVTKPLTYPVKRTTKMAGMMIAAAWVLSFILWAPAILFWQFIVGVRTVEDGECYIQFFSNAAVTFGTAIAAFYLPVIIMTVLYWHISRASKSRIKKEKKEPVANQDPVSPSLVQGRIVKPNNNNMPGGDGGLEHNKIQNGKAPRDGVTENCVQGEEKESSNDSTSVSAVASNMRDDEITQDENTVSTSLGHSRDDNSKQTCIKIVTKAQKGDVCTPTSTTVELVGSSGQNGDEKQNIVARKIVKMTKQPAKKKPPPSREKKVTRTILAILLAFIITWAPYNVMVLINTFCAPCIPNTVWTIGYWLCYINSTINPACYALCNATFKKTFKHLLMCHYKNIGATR

Ki [1] [µM]	Ratio [2]	Ki [3] [µM]	Ki [4] [µM]	Ki [5] [µM]	Ki [6] [µM]	Ratio [7]	Ratio [8]	Ratio [9]	Structure (SMILES)
4.59	1	4.88	1.23	77	7.62	6.2	62	10	O=CN1CCC[C@H]1C#CCN1CCCC1
48.9	3.2	15.5	40	175	51.7	1.3	4.4	3.4	CC(=O)N1CCC[C@H]1C#CCN(C)C
